Screening results (PubChem)
M1 antag – antagonists of rat M1 muscarinic receptor. P08482. 64,000 tested, 3.4% active. B-score at 10 µM. CHO-M1 cells, Fluo-4 calcium, ACh EC80 antagonist mode; stronger effect = lower value;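 active = calcium fluorescence response, raw or row-and-column corrected B-score, differing from the plate sample mean either way at a set confidence level, mostly lower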
D1 allo mod – D1 dopamine receptor (human) allosteric modulation | B-score at 10 µM | 58,000 tested, 5.9% active | P21728 | HEK293 D1, CRE-luciferase, dopamine EC30 potentiation; actives deviate in either direction;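 active = luminescence count or its row- and column-corrected plate score outside the 99.7% band of the plate's sample wells, on either side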
RORa activator – RORA (human) activation; activation, % at 10 µM; CHO-K1 Gal4-RORA LBD luciferase reporter, luminescence; percent increase over mock-subtracted basal signal; 65,000 tested, 1.5% active;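 active = activation above the mean of all tested compounds plus 3 SD, cut at about 49% in these data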
Target sequence (P35398 whole entry, looked up, the tested form may be a part): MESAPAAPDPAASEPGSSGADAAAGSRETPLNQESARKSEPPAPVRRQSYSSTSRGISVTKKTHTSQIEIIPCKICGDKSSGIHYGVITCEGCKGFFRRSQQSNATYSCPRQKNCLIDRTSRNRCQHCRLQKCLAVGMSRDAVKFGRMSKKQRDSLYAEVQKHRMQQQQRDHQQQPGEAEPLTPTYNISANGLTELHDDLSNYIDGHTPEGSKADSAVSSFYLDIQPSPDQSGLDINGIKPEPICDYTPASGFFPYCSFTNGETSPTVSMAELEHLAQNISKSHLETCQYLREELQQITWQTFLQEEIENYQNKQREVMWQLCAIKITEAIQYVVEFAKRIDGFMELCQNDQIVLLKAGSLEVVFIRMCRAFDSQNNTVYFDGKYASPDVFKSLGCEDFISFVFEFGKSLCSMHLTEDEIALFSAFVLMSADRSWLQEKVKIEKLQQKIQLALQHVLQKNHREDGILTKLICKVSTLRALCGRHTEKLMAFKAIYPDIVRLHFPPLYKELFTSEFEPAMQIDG
SF1 activator – activators of human nuclear receptor SF-1. CHO-K1 Gal4-SF-1 LBD luciferase reporter; % increase over DMSO SF-1-specific signal. AID 522. 65,000 tested, 1.9% active. activation, % at 10 µM. Q13285;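 active = activation above the mean activation of all tested compounds plus 3 SD, cut at about 50% in these data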
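Test system: CHO-K1 cells co-transfected with Gal4 DBD–human SF-1 LBD, 5xGal4 luciferase reporter. Quantity: 4,000 cells per well. Compound: 10 µM only. Incubation: compound added 1 h post-seeding, 20 h exposure at 37 °C, 5% CO2. Detection: SteadyLite luciferase luminescence. Replication: one test per compound.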
HePTP inhibitor – human HePTP phosphatase inhibition. recombinant HePTP phosphatase activity, OD absorbance. inhibition, % at 20 µM. 110,000 tested, 0.64% active. AID 521; in the data active = inhibition above about 50%
M1 ag – M1 muscarinic receptor agonism; CHO-M1 cells, Fluo-4 calcium fluorescence, agonist mode; stronger effect = higher value; 64,000 tested, 3% active; B-score at 10 µM; AID 626;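 active = fluorescence rise, raw or as B-score row- and column-corrected plate score, outside the 99.7% band of its plate's samples, either direction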
Each line names hits and unclear results; the compound was inactive in the other large screens. Shown are actives, neighbours in structure and some others; about 8.2% of the full set was active somewhere.

COc1cccc2c3c(c(C)nc12)CC(C)O3 (stereo not given)	D1 allo mod -3.4
COc1ccc(N2C(=O)/C(=C/c3cc([N+](=O)[O-])cc(OC)c3O)SC2=S)cc1	HePTP inhibitor 104 (no result: M1 antag, D1 allo mod, RORa activator, SF1 activator, M1 ag)
COc1cc2c(C(=O)N3CCN(C4CCCCC4)CC3)cn(CC(C)C)c(=O)c2cc1OC	D1 allo mod -5.7 (no result: M1 antag, M1 ag)
N#Cc1nc(-c2ccco2)oc1N1CCc2ccccc2C1	M1 ag 3.9
Cc1ccccc1NC(=O)c1cccc(N2C(=O)c3ccc(C(=O)O)cc3C2=O)c1	none (no result: M1 antag, D1 allo mod, RORa activator, SF1 activator, M1 ag)
O=C(c1cccc(F)c1)n1nnc2ccccc21	none
CCn1cc(C(=O)NCc2ccc3c(c2)OCO3)c(=O)c2ccc(C)nc21	D1 allo mod 4.3
COc1cc(OC)c(NC2c3ccccc3C(=O)N2c2cc(C)ccn2)cc1Cl (stereo not given)	RORa activator 84
N#CC1=C(N)Oc2c(oc(CO)cc2=O)C1c1cccs1 (stereo not given)	none
COc1ccc(NC(=O)Nc2cccc(C)n2)cc1	SF1 activator 64
CC1(C)Cc2c(sc3nc(-c4cccs4)n(N)c(=O)c23)CO1	M1 antag -1.8, M1 ag 5
CC(C)C(c1nnnn1Cc1ccccc1)N1CCN(Cc2ccco2)CC1 (stereo not given)	none
C=CCNc1nc(-c2ccc(OC)cc2OC)cs1	RORa activator 52, SF1 activator 102 (no result: D1 allo mod)
CNC(=O)c1c(-c2ccccc2Cl)noc1C	none (no result: M1 antag, D1 allo mod, RORa activator, SF1 activator, M1 ag)
Cc1cc2nc(-c3cccnc3SCC(=O)NCc3ccco3)[nH]c2cc1C	D1 allo mod -3.9
CCCc1cc(=O)[nH]c(SCC(=O)CSc2nc(CCC)cc(=O)[nH]2)n1	none
CC(=O)Nc1nc2n(n1)C(c1ccc(Cl)cc1)C=C(C)N2 (stereo not given)	M1 antag 1.9
CCOC(=O)c1ccc(N2C(=O)CC(C3CCCO3)C2=O)cc1 (stereo not given)	none (no result: D1 allo mod)
CC(C)C(=O)Nc1ccc(NC(=O)c2ccccn2)cn1	D1 allo mod -4.9, RORa activator 51
Clc1ccc(Cc2noc(Cc3ccccc3)n2)cc1Cl	M1 antag 1.8
Cc1cc2[nH]c(=O)cc(-c3ccccc3)n2n1	none (no result: M1 antag, D1 allo mod, RORa activator, SF1 activator, M1 ag)
CC(=O)c1cccc(S(=O)(=O)N(Cc2cc3cc4c(cc3[nH]c2=O)OCCO4)CC2CCCO2)c1 (stereo not given)	none
O=C(O)c1ccccc1N=Nc1cc(-c2ccccc2)oc1O	HePTP inhibitor 101 (no result: M1 antag, D1 allo mod, RORa activator, SF1 activator, M1 ag)
Cc1nc(SCC#N)c2c3c(sc2n1)CCC3	none (no result: D1 allo mod)
CC(=O)c1cccc(NC(=O)c2nccnc2C(=O)O)c1	D1 allo mod -3.5
CS(=O)(=O)N(CCc1ccccc1)CC(=O)N1CCCCC1	none
Cc1c(C(=O)NC2CCSC2=O)cccc1[N+](=O)[O-] (stereo not given)	HePTP inhibitor 55 (no result: M1 antag, D1 allo mod, RORa activator, SF1 activator, M1 ag)
Cc1cc(NC(=O)c2cnn3cccnc23)no1	M1 antag 0.81
COc1ccccc1N1CCN(C(=O)CSc2nnc(NC(=O)C3CC3)s2)CC1	none
CCc1ccc(NC(=O)c2cc(C)on2)cc1	D1 allo mod -3.1
Cc1cc(C)n(C(=O)COc2ccc(Oc3ccccc3)cc2)n1	none (no result: M1 antag, D1 allo mod, RORa activator, SF1 activator, M1 ag)
CSc1ccc(-c2cc(=O)c3ccccc3o2)cc1	SF1 activator 63
CC(C)(C)c1cc(NC(=O)C2CCCO2)no1 (stereo not given)	SF1 activator 70
COc1ccc(O)c(CN2CCN(Cc3ccccc3OC)CC2)c1	none (no result: M1 antag, D1 allo mod, RORa activator, SF1 activator, M1 ag)
CCOC(=O)CNC(=O)CSc1nnc(-c2ccco2)n1Cc1ccco1	none
O=C1CC(N2CCN(S(=O)(=O)c3ccc(Cl)cc3)CC2)C(=O)N1CCc1ccccc1 (stereo not given)	none (no result: M1 antag, D1 allo mod, M1 ag)
CCOC(=O)C1=C(C)Nc2nc(SCC(=O)OC)nn2C1c1cc(F)cc(F)c1 (stereo not given)	none
Brc1cccc(-c2nnc(-c3ccccc3)o2)c1	SF1 activator 60
CC(C)(C)c1cc(NC(=O)c2cccnc2)no1	SF1 activator 75 (no result: D1 allo mod)
O=C(c1ccc(F)cc1)c1cn[nH]c1-c1ccccc1O	none
CCN(CC)S(=O)(=O)c1ccc(Nc2nc3ccccc3n3nnnc23)cc1	RORa activator 70
COc1ccc(CCNC(=O)c2[nH]c(C)c(C(C)=O)c2C)cc1OC	none
O=C(CSc1nc2ccccc2o1)Nc1nc2c(s1)CCCC2	D1 allo mod -2.4
Cc1cc(C)c2nc(N3CCN(C)CC3)c(C#N)cc2c1	none
Cc1csc(SCCN2C(=O)c3ccccc3C2=O)n1	RORa activator 73, SF1 activator 65
COC(=O)c1[nH]c(C)c(/C(O)=C2\C(=O)C(=O)N(CCCN3CCOCC3)C2c2ccccn2)c1C (stereo not given)	none
COc1ccc(NC(=O)Cn2nnc(-c3ccc(CN4CCOCC4)cc3)n2)c(OC)c1	none
O=c1oc2ccccc2cc1-c1nnc(-c2cccc(Br)c2)o1	SF1 activator 53
N#C/C(=C1/CCCCCN1)c1nc2ccccc2[nH]1	none
O=C(Nc1cc(=O)c2ccccc2o1)N1CCCCC1	none
CCOC(=O)c1ccc(NC(=O)N(CC)CC)cc1	SF1 activator 63
COCc1nc(-c2ccc(-c3ccc(OC)cc3)nc2OC)no1	RORa activator 49
Cc1ccnc2ccc(-c3nc4ccccc4o3)cc12	SF1 activator 56
Cc1c(C(=O)NCC2CCCO2)oc2ccc3c(c12)C(=O)CC(C)(C)O3 (stereo not given)	SF1 activator 62 (no result: D1 allo mod)
Cc1nnc(SCc2cn3ccsc3n2)n(N)c1=O	none
Cc1ccc(CCNC(=O)c2coc3nc4ccccc4nc23)cc1	none
CC(N=c1ccccn1C(=O)Nc1ccc(F)cc1)c1ccco1 (stereo not given)	none
CCOC(=O)c1ccc(NC(=O)Nc2ccc3c(c2)OCCO3)cc1	D1 allo mod -2.4
O=C(Cn1cccc1C(=O)c1ccccc1)NCCN1CCOCC1	none
C=C(C)COc1ccc(-c2nc(N)ncc2-c2ccc(OC)cc2)c(O)c1	D1 allo mod 3.4
COC(=O)c1cccc(-c2ccc(/C=C3\C(=O)N(c4cccc(C(=O)O)c4)N=C3C)o2)c1	HePTP inhibitor 102 (no result: M1 antag, D1 allo mod, RORa activator, SF1 activator, M1 ag)
Clc1ccc(OCc2nc(-c3ccccn3)no2)c(Br)c1	D1 allo mod -6.9
COc1ccc(-c2nc(C#N)c(NCCc3ccccc3)o2)cc1OC	RORa activator 70, SF1 activator 78
Cc1nc(/N=C\N(C)C)sc1C(=O)Nc1ccccc1	RORa activator 52
CC1(C)Cc2c(C#N)c(SCC(=O)c3ccccc3)nc(N3CCCC3)c2CO1	none (no result: D1 allo mod)
Cc1ccc(-c2nc3cc(Cl)ccc3o2)cc1NC(=O)C(Cl)(Cl)Cl	HePTP inhibitor 53 (no result: M1 antag, D1 allo mod, RORa activator, SF1 activator, M1 ag)
O=C(NCc1ccccc1Cl)c1cnn2cccnc12	none
COc1ccc(Nc2nc(N3CCCC3)c3ccccc3n2)cc1	D1 allo mod -6.9
CCOC(=O)c1[nH]cnc1C(=O)Nc1ccc(Br)cc1	none (no result: M1 antag, D1 allo mod, RORa activator, SF1 activator, M1 ag)
Clc1ccccc1OCc1nc(-c2ccccn2)no1	none
CCOc1ccccc1Oc1ccc(C(F)(F)F)cn1	D1 allo mod -4
COc1ccc(NC(=O)CSc2nc3ccccc3c(=O)n2CCNC(C)=O)cc1	none
O=C(CCNc1ccccc1)c1ccc2c(c1)OCO2	SF1 activator 62
Cc1nnc(NC2=NCCC2)o1	none
